# SKKanGAS inh: S. pyogenes SKKanGAS growth inhibitors in kanamycin, primary screen, streptokinase expression inhibitor project, SKKanGAS strain, BacTiter-Glo luminescence; inhibition, % at 7.5 µM; 6 h; 1.3% of 300,000 active;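 active = mean replicate score, as percent of positive control median, at least 50; inconclusive = mean below 50 but one replicate at or above 50; inactive = mean and every replicate below 50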;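 also: strain carries kanamycin resistance gene driven by streptokinase promoter and grows in 40 µg/ml kanamycin; loss of luminescence reflects streptokinase promoter inhibition or plain growth inhibition; 0% = median of DMSO wells and 100% = positive control at its reference dose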
# Beta apoptosis: inhibitors of cytokine-induced beta cell apoptosis, primary screen, luminescence; protection from apoptosis, % (concentration not given with the values); 0.8% of 300,000 active; INS-1E cytokine-induced death, ATP luminescence, 48 h; percent of positive-control rescue, neutral wells zero; AID 435005, 2010;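 active = Every replicate reaches about 75%, or at least half do and their mean reaches it too, limit read from the data; inconclusive = At least half of replicates reach the limit but their mean does not; inactive = Under half of replicates reach the limit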;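 also: 0% = cytokine-treated negative control wells and 100% = positive control rescue; higher means more ATP so stronger rescue from cytokine killing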
# Lmaj promast: Leishmania major promastigote growth inhibition, primary screen; inhibition, % at 10 µM; Leishmania major promastigotes, resazurin fluorescence viability; AID 1063, 2008; 9% of 200,000 active; in the data active = inhibition above about 50%;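 also: promastigotes grown with compound for 44 hours at 28 °C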
# Mdm2 MdmX PPI: inhibitors of human Mdm2-MdmX association, primary screen, cell-based, luminescence, split luciferase, SaOS-2, uHTS; Protein Mdm4 (Homo sapiens) + E3 ubiquitin-protein ligase Mdm2 (Homo sapiens), …; SaOS-2 split-luciferase Mdm2/MdmX complementation; inhibition, % at 8 µM; 3% of 330,000 active;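 active = inhibition of at least 50% at 8 µM in the primary screen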
# Target sequence (O15151 whole entry, looked up): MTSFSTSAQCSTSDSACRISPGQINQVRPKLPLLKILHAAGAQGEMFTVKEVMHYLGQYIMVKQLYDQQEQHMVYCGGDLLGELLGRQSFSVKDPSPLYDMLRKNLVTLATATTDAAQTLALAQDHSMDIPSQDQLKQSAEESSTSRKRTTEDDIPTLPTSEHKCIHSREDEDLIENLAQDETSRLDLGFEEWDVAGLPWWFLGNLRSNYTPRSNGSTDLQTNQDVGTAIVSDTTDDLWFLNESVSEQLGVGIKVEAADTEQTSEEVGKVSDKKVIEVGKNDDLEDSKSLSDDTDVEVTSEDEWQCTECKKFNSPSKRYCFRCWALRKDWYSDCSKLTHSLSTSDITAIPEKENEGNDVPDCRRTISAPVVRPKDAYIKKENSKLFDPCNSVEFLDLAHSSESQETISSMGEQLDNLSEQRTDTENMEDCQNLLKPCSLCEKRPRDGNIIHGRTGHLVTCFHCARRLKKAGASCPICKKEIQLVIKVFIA
# Target sequence (Q00987 whole entry, looked up): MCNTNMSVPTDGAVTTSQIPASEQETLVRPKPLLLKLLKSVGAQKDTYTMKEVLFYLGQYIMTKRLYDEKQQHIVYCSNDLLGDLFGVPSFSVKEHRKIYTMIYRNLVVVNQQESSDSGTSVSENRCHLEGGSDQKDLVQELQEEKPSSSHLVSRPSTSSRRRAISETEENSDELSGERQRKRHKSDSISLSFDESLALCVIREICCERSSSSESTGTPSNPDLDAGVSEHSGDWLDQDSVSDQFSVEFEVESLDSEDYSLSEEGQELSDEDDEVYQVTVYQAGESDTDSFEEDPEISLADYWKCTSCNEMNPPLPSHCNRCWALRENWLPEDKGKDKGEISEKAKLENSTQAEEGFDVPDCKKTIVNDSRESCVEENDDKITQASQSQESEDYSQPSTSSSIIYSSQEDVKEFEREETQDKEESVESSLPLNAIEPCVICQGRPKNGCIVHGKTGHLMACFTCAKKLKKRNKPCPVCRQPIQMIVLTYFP
# T cruzi repl: inhibitors of intracellular T. cruzi growth, primary screen, luminescence, NIH3T3 host cells. T. cruzi beta-gal in NIH3T3, 90 h. inhibition, % (concentration not given with the values). 1.4% of 300,000 active. AID 1885, 2009;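 active = mean inhibition across valid replicates above about 55%, limit read from the data; inconclusive = mean below that limit but half or more replicates reach it; inactive = mean below it, under half of replicates reach it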;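 also: signal also drops with host cell toxicity which is not excluded here; 0% = plate median of DMSO wells and 100% = zero luminescence signal; higher percent means less beta-gal luminescence so fewer parasites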
#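 Test system: β-gal T. cruzi (Tulahuen C4) inside NIH/3T3 cells / Quantity: 5,000 cells/well / Measured by: luminescence from GalScreen with 0.05% NP40, read after 60 min / Medium: DMEM plus 2% FBS / Measure: parasite load inhibition, % / Reagent: Tulahuen C4 trypomastigotes, 5000/well / Schedule: co-culture of at least 90 h after 3 h attachment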
# CSC inhib: cancer stem cell viability inhibitors, primary screen, luminescence. cancer stem cell-like cells viability. inhibition, % at 7.5 µM. 1.1% of 300,000 active; in the data active = inhibition above about 75%; inconclusive = no clear call, values can overlap the other calls; tested in HMLE shEcad cells
# Mdm2 MdmX conf: Mdm2-MdmX complex disruptors, retested hits, confirmation, luminescence, single concentration; 55% of 10,000 active; Mdm2-MdmX binding, luminescent assay; shares compounds with Mdm2 MdmX PPI; inhibition, % at 8 µM; in the data active = inhibition above about 40%
# Full FLuc ctr: full-length luciferase signal inhibition, confirmation, counter-screen for Mdm2/MdmX interaction inhibitor project, cell-based, single concentration, SaOS-2; 77% of 6,200 active; shares compounds with Mdm2 MdmX PPI; inhibition, % at 8 µM; SaOS-2 full-length luciferase counterscreen, luminescence; AID 504607, 2011;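 active = mean inhibition at 8 µM reaching about 37%, which flags the compound as non-specific, limit read from the data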;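 also: p53-null SaOS-2 cells with luciferase driven by a doxycycline-inducible promoter; compound on cells about two nights before reading with doxycycline added after day one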
# Numbers without * were called inactive; ? = inconclusive; . = no result shown; ! = repeats disagree. Sampled rows, rich in hits. Any-hit rate of the full collection: about 9.4%.
SMILES,SKKanGAS inh,Beta apoptosis,Lmaj promast,Mdm2 MdmX PPI,T cruzi repl,CSC inhib,Mdm2 MdmX conf,Full FLuc ctr
Cc1ccc(S(=O)(=O)N(C)C)cc1NC(=O)COC(=O)Cc1ccccc1F,-5,4,.,20,-18,-10,.,.
Cn1nc(C(F)(F)F)c(/C=N/OC(=O)c2ccccc2)c1SCc1ccc(Cl)cc1,-3,-6,13,33,-27,-14,.,.
COc1cc(OC)c2cc(C(=O)N/N=C/c3ccccc3O)[nH]c2c1,103*,85*,.,73*,9,71,68*,38*
Cc1ccc(-c2cc(C(=O)O)c3sc(N4CCCCC4)nc3n2)cc1,19,5,-5,14,-6,-1,.,.
COc1cc(C(CC(=O)N2CCCC2)c2c(OC)cc(OC)c3c(-c4ccccc4)cc(=O)oc23)cc(OC)c1OC (stereo not given),17,10,.,25,38,-14,.,.
O=C(N/N=C\c1cc(Br)ccc1O)c1ccc(S(=O)(=O)N2CCCCC2)cc1,106*,100*,98*,70*,59*,104*,75*,21
COC(=O)Cn1c2ccc(C)cc2c2nc3ccccc3nc21,-2,.,.,-2,-7,.,.,.
N=c1c2c(-c3ccccc3)c(-c3ccccc3)n(Cc3ccco3)c2ncn1CCCN1CCOCC1,-3,?,100*,100*,92*,32,88*,56*
COc1cc(C(CCN2CCCC2)c2c(OC)cc(OC)c3c(C)cc(=O)oc23)cc(OC)c1OC (stereo not given),2,-3,.,15,36,-15,.,.
O=[N+]([O-])c1cccc(-c2cc(-c3cc(Br)ccc3O)[nH]n2)c1,37,.,.,93*,9,97*,80*,59*
COc1ccc(CC2(CO)CCN(Cc3cccc4nccnc34)CC2)cc1,-17,-11,27,-18,9,-19,.,.
Cc1cc(-n2c(SCC(=O)NCc3cccs3)nc3n[nH]c(C)c3c2=N)ccc1Cl,24,31,4,66*,32,-6,12,.
CC(C)N(Cc1ccccc1)C(=O)CC(=O)N(Cc1ccccc1)C(C)C,11,-2,.,33,-5,.,.,.
Cc1cc(C)c2nc(SCC(=O)Nc3cc(C)on3)c(C#N)cc2c1,-10,6,.,58*,-19,-9,8,.
COc1cccc(/C=N/NC(=O)c2c(C)nc3ccc(Cl)cn23)c1O,103*,123*,.,68*,20,71,78*,34
Nc1cc(C(=O)OCC(=O)Nc2cccc(S(=O)(=O)N3CCOCC3)c2)ccc1Cl,.,0,.,7,.,-1,.,.
COc1cc(C(CCN2CCCC(C)C2)c2c(OC)cc(OC)c3c(-c4ccccc4)cc(=O)oc23)cc(OC)c1OC (stereo not given),8,14,.,82*,48,15,25,.
COc1ccccc1/C=C/C1(C(=O)NC2CCCC2)CC(=O)N1c1ccc(F)cc1 (stereo not given),16,8,85*,70*,8,?,89*,49*
CCn1c(NC(=O)c2ccc(COc3ccc(C)cc3[N+](=O)[O-])o2)nc2ccccc21,31,21,3,59*,43,30,42*,94*
CCC(=O)NC(c1ccc(Cl)cc1Cl)c1ccc2cccnc2c1O (stereo not given),64*,104*,.,78*,67*,104*,87*,20
CCn1nc(NC(=O)c2cccs2)c2cc3ccccc3nc21,-2,-12,29,7,-6,11,.,.
C[C@@H](NC(=O)c1nc[nH]c1C(=O)NCc1ccc(CNC(=O)OC(C)(C)C)cc1)c1ccccc1,.,9,.,30,.,5,.,.
CCCCCCC1CCC(C(=O)N2CCOCC2)CC1 (stereo not given),1,-3,-2,-14,0,-5,.,.
CN1CCN(CCCNC(=O)c2ccc3c(Cl)c4c(nc3c2)CCCC4)CC1,-2,-1,.,76*,2,-18,42*,58*
Cc1onc(-c2ccccc2Cl)c1C(=O)Nc1cccc2cccnc12,26,7,17,64*,10,53,17,.
SMILES,SKKanGAS inh,Beta apoptosis,Lmaj promast,Mdm2 MdmX PPI,T cruzi repl,CSC inhib,Mdm2 MdmX conf,Full FLuc ctr
COc1cc(C(=O)Nc2ccc3c(c2)CCN3C(C)=O)cc(OC)c1OC,-4,11,-3,59*,-4,61,59*,62*
CC(=O)c1sc2c(c1OC(=O)c1ccc(Cl)cc1Cl)c(=O)n(-c1ccccc1)c(=S)n2-c1ccccc1,15,-1,.,95*,8,67,92*,12
CC1CN(C(=O)c2ccc(OC3CCN(Cc4ccccn4)CC3)cc2)CCN1C (stereo not given),-9,-6,.,13,-8,24,.,.
CSc1nc2sc(-c3ccccc3)cc2c(=O)n1N,15,60,-2,68*,-5,31,40*,164*
Fc1ccc(Nc2nnc(C(F)(F)F)s2)cc1,-3,4,.,8,-5,3,.,.
COc1cc(NS(=O)(=O)c2ccc3c(c2)oc(=O)n3C)cc(OC)c1OC,-2,3,-3,57*,-7,23,20,.
CC(=O)Nc1ccccc1C(=O)C(=O)Nc1cccc(C(=O)N2CC(C)CC(C)C2)c1 (stereo not given),-4,-4,-6,-2,-1,4,.,.
Cc1c(F)cccc1NS(=O)(=O)c1ccc2c(c1)c(C)cc(=O)n2C,-1,1,.,15,8,2,.,.
COc1ccc(Cl)cc1Nc1nc(N)c2ccccc2n1,-8,5,.,-70,43,18,.,.
O=C(CCl)Nc1cn(-c2ccccc2)nc1-c1ccccc1,11,-8,99*,75*,12,21,33,34
CCNc1nc(C)c2cc(Br)c(=O)n(CC)c2n1,-1,19,0,73*,25,43,44*,46*
COc1ccc(C(=O)C2CCCN(Cc3cc(Cl)ccc3O)C2)c(OC)c1 (stereo not given),-2,.,.,6,31,22,.,.
O=C(NN1C(=O)c2ccccc2NC1c1ccco1)c1ccc(Br)cc1 (stereo not given),0,7,3,3,-9,-1,.,.
CC(Nc1nc(-c2ccc(Cl)cc2)cs1)c1nc2cc(Cl)c(N3CCCCC3)cc2n1CCOCCO (stereo not given),41,3,.,51*,37,?,2,.
CCOC(=O)c1[nH]c2ccc(OC)cc2c1NC(=S)N1CCN(c2cccc(Cl)c2)CC1,15,.,-5,50*,19,.,21,.

# Compound activity (PubChem)
